# Measured values taken from ChEMBL document CHEMBL4371095, “Triazole-Based Inhibitors of the Wnt/β-Catenin Signaling Pathway Improve Glucose and Lipid Metabolisms in Diet-Induced Obese Mice” (J Med Chem, 2019).
# The source made the active and inactive calls. The calls are words filed in the database; no cut-off is given here.
# Key:
# Axin-1 (Homo sapiens) = Axin-1 (Homo sapiens) (UniProt O15169); test: Stabilization of Axin1 protein in HEK293 cells assessed as increase in cytoplasmic punctas at 1 uM after 14 hrs by DAPI staining based confocal microscopic method; assay type: cell-based
# Summary of the method: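 HEK293 cells on poly-D-lysine slides were treated with 1 μM compound for 14 h. Cells were fixed in 10% formalin for 20 min, permeabilized with methanol, blocked with 5% BSA, stained overnight for Axin1 with secondary antibody for 2 h, counterstained with DAPI, and imaged by confocal microscopy.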
# HEK293 [1] = test: Inhibition of Wnt/beta-catenin signaling (unknown origin) expressed in HEK293 cells assessed as increase in GSK3beta binding to beta-catenin after 12 hrs by immunoprecipitation method; assay type: cell-based; conditions: Homo sapiens
# HEK293 [2] = test: Inhibition of Wnt/beta-catenin signaling (unknown origin) expressed in CK1alpha knock down HEK293 cells harboring TCF/LEF-responsive luciferase assessed as luminescence at 20 nM measured after 24 hrs by luciferase reporter gene assay relative to control; assay type: cell-based; set-up: scale not given: the % may be the effect or the level left; conditions: Homo sapiens
# Summary of the method: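 HEK293 cells were transfected with siRNA against GSK3β, Axin or CK1α using RNAiMAX for 36 h. Cells were then treated with or without compound at 20 nM for 24 h, and TCF/LEF luciferase reporter activity was read.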
# HepG2 = test: Inhibition of Wnt/beta-catenin deletion mutant signaling in human HepG2 cells at 50 nM after 24 hrs by luciferase reporter gene assay; assay type: cell-based
# Summary of the method: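 HepG2 cells carry the CTNNB1 Δ25–140 deletion and were transfected with the TCF/LEF luciferase reporter constructs. Compound was applied and reporter luminescence measured; mean ± S.D., n = 3.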
# Mus musculus [3] = species: Mus musculus; test: Inhibition of Wnt/beta-catenin/Axin signaling in mouse hepatocytes assessed as decrease in ACOT4 mRNA level at 5 uM by qPCR analysis; assay type: cell-based
# Summary of the method: (§1)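 Normal mouse hepatocytes were treated with 5 μM compound, and lipogenic and gluconeogenic gene mRNA was measured by qPCR; mean ± S.D. of triplicates.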
# Mus musculus [4] = species: Mus musculus; test: Inhibition of Wnt/beta-catenin/Axin signaling in mouse hepatocytes assessed as decrease in SCD1 mRNA level at 5 uM by qPCR analysis; assay type: cell-based; summary of the method: as §1
# [5] = Half life in mouse at 10 mg/kg, po or 10 mg/kg, iv administered as single dose by LC-MS analysis; assay type: ADME, organism-based; conditions: in vivo
# Summary of the method: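 Compound was dissolved at 1 mg/ml in 10% Kolliphor EL and 10% polyethylene glycol in saline. Ten mice were split into intravenous and oral groups and given a single 10 mg/kg dose. Tail-vein blood was sampled at several time points and analysed by LC/MS/MS.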
# Mus musculus [6] = test: Antidiabetic activity in high fat diet fed C57BL/6J mouse assessed as improvement in glucose tolerance at 40 mg/kg, ip administered every 2 days for 11 weeks followed by glucose-challenge and measured up to 120 mins by IPGTT; assay type: functional, organism-based
# Summary of the method: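 Male mice, 8 weeks old, fed a 45% kcal fat diet for 6 weeks, then dosed i.p. every 2 days in corn oil vehicle alongside the continued diet. IPGTT was done before and at the end of treatment: 6–8 h fast, then glucose 2 g/kg i.p. in saline. Tail-vein blood glucose was read by glucometer over time, and AUC was derived; mean ± SEM, n = 5 per group.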
# Mus musculus [7] = test: Decrease in hepatic G6pase mRNA level in high fat diet fed C57BL/6J mouse at 40 mg/kg, ip administered every 2 days for 11 weeks by qPCR analysis; assay type: functional, organism-based
# Summary of the method: (§2)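 Male mice, 8 weeks old, fed a 45% kcal fat diet for 6 weeks, then dosed i.p. every 2 days in corn oil vehicle for 11 weeks. Liver mRNA of the indicated genes was quantified at sacrifice; mean ± SEM, n = 5 per group.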
# Mus musculus [8] = test: Decrease in hepatic GCK mRNA level in high fat diet fed C57BL/6J mouse at 40 mg/kg, ip administered every 2 days for 11 weeks by qPCR analysis; assay type: functional, organism-based; summary of the method: as §2
# Mus musculus [9] = test: Effect on hepatic SREBP1 mRNA level in normal chow diet fed C57BL/6J mouse at 40 mg/kg, ip administered every 2 days for 11 weeks by qPCR analysis; assay type: ADME, organism-based; conditions: in vivo
# Summary of the method: (§3)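 Male mice, 8 weeks old, kept on normal chow throughout and dosed i.p. every 2 days in corn oil vehicle for 11 weeks. Body weight gain, liver/body weight ratio, and liver mRNA of the indicated genes were measured at sacrifice; mean ± SEM, n = 5 per group where stated.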
# Mus musculus [10] = test: Effect on hepatic […] mRNA level in normal chow diet fed C57BL/6J mouse at 40 mg/kg, ip administered every 2 days for 11 weeks by qPCR analysis; assay type: ADME, organism-based; conditions: in vivo; summary of the method: as §3
# Mus musculus [11] = test: Effect on hepatic ACC1 mRNA level in normal chow diet fed C57BL/6J mouse at 40 mg/kg, ip administered every 2 days for 11 weeks by qPCR analysis; assay type: ADME, organism-based; conditions: in vivo; summary of the method: as §3
# Mus musculus [12] = test: Decrease in body weight gain in high fat diet fed C57BL/6J mouse at 40 mg/kg, ip administered every 2 days for 11 weeks; assay type: functional, organism-based
# Summary of the method: (§4)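 Male mice, 8 weeks old, 24–27 g, given a 45% kcal fat diet for 6 weeks, then dosed i.p. every 2 days in corn oil vehicle with the diet continued. Sacrifice was about 24 h after the last dose. Liver was examined by H&E. Liver and serum triglyceride were measured by kit. Serum chemistry was included, and liver/body weight ratio was calculated.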
# Mus musculus [13] = test: Effect on body weight gain in normal chow diet fed C57BL/6J mouse at 40 mg/kg, ip administered every 2 days for 11 weeks; assay type: ADME, organism-based; conditions: in vivo; summary of the method: as §3
# Mus musculus [14] = test: Decrease in serum cholesterol level in high fat diet fed C57BL/6J mouse at 40 mg/kg, ip administered every 2 days for 11 weeks; assay type: functional, organism-based; summary of the method: as §4
# [15] = Toxicity in high fat diet fed C57BL/6J mouse assessed as serum AST level at 40 mg/kg, ip administered every 2 days for 11 weeks (reference value: 131 +/- 15.6 U/L); assay type: organism-based; conditions: in vivo
# [16] = Toxicity in normal chow diet fed C57BL/6J mouse assessed as serum alkaline phosphatase level at 40 mg/kg, ip administered every 2 days for 11 weeks (reference value: 66.5 +/- 1.8 U/L); assay type: organism-based; conditions: in vivo
# Sequence of Axin-1 (Homo sapiens) (O15169 whole entry): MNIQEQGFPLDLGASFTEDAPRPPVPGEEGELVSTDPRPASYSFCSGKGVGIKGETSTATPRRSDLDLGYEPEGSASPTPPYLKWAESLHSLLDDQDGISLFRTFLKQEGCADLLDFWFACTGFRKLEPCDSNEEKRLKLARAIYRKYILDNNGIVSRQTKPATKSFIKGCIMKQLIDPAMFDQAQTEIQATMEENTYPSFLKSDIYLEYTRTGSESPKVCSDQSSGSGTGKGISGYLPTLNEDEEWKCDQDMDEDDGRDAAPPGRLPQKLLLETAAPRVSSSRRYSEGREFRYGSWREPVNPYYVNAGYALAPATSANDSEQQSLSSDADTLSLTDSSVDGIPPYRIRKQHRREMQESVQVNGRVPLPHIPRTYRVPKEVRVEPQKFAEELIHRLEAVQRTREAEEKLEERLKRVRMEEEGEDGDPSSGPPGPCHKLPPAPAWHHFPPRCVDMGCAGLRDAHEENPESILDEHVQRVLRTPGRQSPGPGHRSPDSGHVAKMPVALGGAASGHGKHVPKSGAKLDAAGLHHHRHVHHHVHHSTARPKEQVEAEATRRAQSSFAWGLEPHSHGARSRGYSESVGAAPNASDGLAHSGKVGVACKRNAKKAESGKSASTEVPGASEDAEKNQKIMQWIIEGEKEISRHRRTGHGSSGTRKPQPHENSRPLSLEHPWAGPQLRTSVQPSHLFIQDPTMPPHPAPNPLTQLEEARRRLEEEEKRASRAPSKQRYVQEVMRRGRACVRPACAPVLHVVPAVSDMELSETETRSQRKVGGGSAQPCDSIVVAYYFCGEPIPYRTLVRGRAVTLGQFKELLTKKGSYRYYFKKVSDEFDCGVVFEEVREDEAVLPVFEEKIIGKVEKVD
smiles,measurement,setting,value
Cc1ccccc1-n1nnc(C(=O)Nc2ccc3ccccc3n2)c1C,Activity,Axin-1 (Homo sapiens),Active
same,inhibition,HEK293 [1],Active
same,Activity,HEK293 [2],52%
same,inhibition,HepG2,inactive
same,inhibition,Mus musculus [3],Active
same,inhibition,Mus musculus [4],Active
same,half-life,[5],2.8 to 3.3 h
same,Activity,Mus musculus [6],Active
same,Activity,Mus musculus [7],Active
same,Activity,Mus musculus [8],Active
same,Activity,Mus musculus [9],Non-Toxic
same,Activity,Mus musculus [10],Non-Toxic
same,Activity,Mus musculus [11],Non-Toxic
same,Activity,Mus musculus [12],Active
same,Activity,Mus musculus [13],Non-Toxic
same,Activity,Mus musculus [14],Active
same,Activity,[15],94.8 U/L
same,Activity,[16],57.5 U/L
